According to ChEMBL document CHEMBL1833805, “Histone deacetylase inhibitors from Burkholderia thailandensis” (2011):
Active and inactive are the calls of the source.

Columns and labels:
Assay type in all cases: functional, organism-based
NCI-H522 = assay: Antitumor activity against human NCI-H522 cells implanted intraperitoneally in mouse assessed as inhibition of tumor cell growth at 1.6 to 2.4 mg/kg, ip administered on day 1 to 4 measured on day 5 by hollow fiber assay
Procedure, shortened: (§1)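 Human tumour cell lines from a standard 12-line panel encapsulated in polyvinylidene fluoride hollow fibres (500,000 Da exclusion), implanted intraperitoneally or subcutaneously in mice; drug given IP at 2.4 and 1.6 mg/kg/dose on days 1–4; fibres retrieved and viable cell mass determined day 5; T/C versus vehicle-only injected controls.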

LOX IMVI = assay: Antitumor activity against human LOXIMVI cells implanted intraperitoneally in mouse assessed as inhibition of tumor cell growth at 1.6 to 2.4 mg/kg, ip administered on day 1 to 4 measured on day 5 by hollow fiber assay; procedure, shortened: as §1
NCI-H23 = assay: Antitumor activity against human NCI-H23 cells implanted intraperitoneally in mouse assessed as inhibition of tumor cell growth at 1.6 to 2.4 mg/kg, ip administered on day 1 to 4 measured on day 5 by hollow fiber assay; procedure, shortened: as §1
Homo sapiens = assay: Antitumor activity against human […] cells implanted intraperitoneally in mouse assessed as inhibition of tumor cell growth at 1.6 to 2.4 mg/kg, ip administered on day 1 to 4 measured on day 5 by hollow fiber assay; procedure, shortened: as §1
OVCAR-5 = assay: Antitumor activity against human OVCAR5 cells implanted intraperitoneally in mouse assessed as inhibition of tumor cell growth at 1.6 to 2.4 mg/kg, ip administered on day 1 to 4 measured on day 5 by hollow fiber assay; procedure, shortened: as §1
SF-295 = assay: Antitumor activity against human SF295 cells implanted intraperitoneally in mouse assessed as inhibition of tumor cell growth at 1.6 to 2.4 mg/kg, ip administered on day 1 to 4 measured on day 5 by hollow fiber assay; procedure, shortened: as §1
MDA-MB-231 = assay: Antitumor activity against human MDA-MB-231 cells implanted intraperitoneally in mouse assessed as inhibition of tumor cell growth at 1.6 to 2.4 mg/kg, ip administered on day 1 to 4 measured on day 5 by hollow fiber assay; procedure, shortened: as §1
UACC-62 = assay: Antitumor activity against human UACC62 cells implanted intraperitoneally in mouse assessed as inhibition of tumor cell growth at 1.6 to 2.4 mg/kg, ip administered on day 1 to 4 measured on day 5 by hollow fiber assay; procedure, shortened: as §1
MDA-MB-435 = assay: Antitumor activity against human MDA-MB-435 cells implanted intraperitoneally in mouse assessed as inhibition of tumor cell growth at 1.6 to 2.4 mg/kg, ip administered on day 1 to 4 measured on day 5 by hollow fiber assay; procedure, shortened: as §1
COLO 205 = assay: Antitumor activity against human COLO205 cells implanted intraperitoneally in mouse assessed as inhibition of tumor cell growth at 1.6 to 2.4 mg/kg, ip administered on day 1 to 4 measured on day 5 by hollow fiber assay; procedure, shortened: as §1
SW-620 = assay: Antitumor activity against human SW620 cells implanted intraperitoneally in mouse assessed as inhibition of tumor cell growth at 1.6 to 2.4 mg/kg, ip administered on day 1 to 4 measured on day 5 by hollow fiber assay; procedure, shortened: as §1
U-251 = assay: Antitumor activity against human U251 cells implanted intraperitoneally in mouse assessed as inhibition of tumor cell growth at 1.6 to 2.4 mg/kg, ip administered on day 1 to 4 measured on day 5 by hollow fiber assay; procedure, shortened: as §1

Measured: TGI

C/C=C1\NC(=O)[C@H]2CSSCC/C=C/[C@H](CC(=O)N[C@H](C(C)C)C(=O)N2)OC(=O)[C@H](C(C)C)NC1=O
active: NCI-H522 | LOX IMVI | NCI-H23 | Homo sapiens | OVCAR-5 | SF-295 | MDA-MB-231 | UACC-62 | MDA-MB-435 | COLO 205 | SW-620 | U-251
